The structures appear in SMILES notation. Converted amounts (≈) assume the structure as drawn. Square brackets hold non-standard residues; d marks the D form. Peptide text beside a SMILES is read from it. Orn = NCCC[C@H](N)C(=O)O

By MIC is commonly meant the lowest concentration that inhibits growth of the organism.

The nature of data set [1]: Therapeutic index, ratio of hemolytic activity in human RBC to MIC for Candida albicans. Particulars: human red blood cells (RBC), read-out: TI.
A short description of data set [2]: Therapeutic index, ratio of hemolytic activity in human RBC to MIC for Streptococcus pneumoniae. Conditions: human red blood cells (RBC), read-out: TI.
Data set [3] in a line: Therapeutic index, ratio of hemolytic activity in human RBC to MIC for Staphylococcus epidermidis. Conditions: human red blood cells (RBC), read-out: TI.
Data set [4] can be described thus: Therapeutic index, ratio of hemolytic activity in human RBC to MIC for Acinetobacter calcoaceticus. Conditions: human red blood cells (RBC), read-out: TI.
The subject of a further data set is Serratia marcescens. In words: Antimicrobial activity against Serratia marcescens after 24 hrs by standard microtiter dilution method. Type of data set: functional.
A short description of data set [5]: Toxicity in human RBC assessed as fold reduction in hemolytic activity at 100 ug/ml after 24 hrs relative to control. The format is cell-based. Particulars: erythrocyte.
Data set [6] can be described thus: Therapeutic index, ratio of hemolytic activity in human RBC to MIC for Stenotrophomonas maltophilia. Conditions: human red blood cells (RBC), read-out: TI.
The test system of a further data set is Pseudomonas aeruginosa. Nature of the data set: Antimicrobial activity against Pseudomonas aeruginosa after 24 hrs by standard microtiter dilution method. The format is functional.
The next data set deals with Cryptococcus neoformans. In words: Antimicrobial activity against Cryptococcus neoformans after 24 hrs by standard microtiter dilution method. The format is functional. In short, it runs like this: (§1)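 Fungal MICs were determined by standard microtitre dilution, taken as the lowest peptide concentration inhibiting growth after 24 h incubation at 37 °C.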
Another data set relates to Streptococcus pyogenes. Nature of the data set: Antimicrobial activity against Streptococcus pyogenes after 24 hrs by standard microtiter dilution method. The format is functional.
The subject of another data set is Klebsiella pneumoniae. In words: Antimicrobial activity against Klebsiella pneumoniae after 24 hrs by standard microtiter dilution method. The format is functional.
The next data set relates to Candida albicans. Nature of the data set: Antimicrobial activity against Candida albicans after 24 hrs by standard microtiter dilution method. Type of data set: functional. The essentials:
as §1

Another data set has as its system Staphylococcus aureus. In words: Antimicrobial activity against Staphylococcus aureus after 24 hrs by standard microtiter dilution method. The format is functional.
Data set [7] in a line: Therapeutic index, ratio of hemolytic activity in human RBC to MIC for Pseudomonas aeruginosa. Conditions: human red blood cells (RBC), read-out: TI.
Data set [8] concerns Acinetobacter calcoaceticus. Nature of the data set: Antimicrobial activity against Acinetobacter calcoaceticus after 24 hrs by standard microtiter dilution method. The format is functional.
A short description of data set [9]: Therapeutic index, ratio of hemolytic activity in human RBC to MIC for Corynebacterium jeikeium. Particulars: human red blood cells (RBC), read-out: TI.
The nature of data set [10]: Therapeutic index, ratio of hemolytic activity in human RBC to MIC for Streptococcus mitis. Conditions: human red blood cells (RBC), read-out: TI.
For another data set, the system named is Streptococcus pneumoniae. In words: Antimicrobial activity against Streptococcus pneumoniae after 24 hrs by standard microtiter dilution method. The format is functional.
In a further data set the test system is Enterococcus faecalis. In words: Antimicrobial activity against Enterococcus faecalis after 24 hrs by standard microtiter dilution method. Type of data set: functional.
Data set [11] relates to Staphylococcus epidermidis. Nature of the data set: Antimicrobial activity against Staphylococcus epidermidis after 24 hrs by standard microtiter dilution method. Type of data set: functional.
A further data set relates to Streptococcus mitis. Nature of the data set: Antimicrobial activity against Streptococcus mitis after 24 hrs by standard microtiter dilution method. The format is functional.
Data set [12] in a line: Therapeutic index, ratio of hemolytic activity in human RBC to MIC for Cryptococcus neoformans. Conditions: human red blood cells (RBC), read-out: TI.
Data set [13] deals with Stenotrophomonas maltophilia. In words: Antimicrobial activity against Stenotrophomonas maltophilia after 24 hrs by standard microtiter dilution method. Type of data set: functional.
Another data set relates to Escherichia coli. In words: Antimicrobial activity against Escherichia coli after 24 hrs by standard microtiter dilution method. Type of data set: functional.
Data set [14] can be described thus: Therapeutic index, ratio of hemolytic activity in human RBC to MIC for Enterobacter cloacae. Conditions: human red blood cells (RBC), read-out: TI.
Data set [15] can be described thus: Therapeutic index, ratio of hemolytic activity in human RBC to MIC for Serratia marcescens. Conditions: human red blood cells (RBC), read-out: TI.
The subject of the next data set is Corynebacterium jeikeium. In words: Antimicrobial activity against Corynebacterium jeikeium after 24 hrs by standard microtiter dilution method. The format is functional.
The nature of data set [16]: Therapeutic index, ratio of hemolytic activity in human RBC to MIC for Streptococcus pyogenes. Particulars: human red blood cells (RBC), read-out: TI.
A short description of data set [17]: Therapeutic index, ratio of hemolytic activity in human RBC to MIC for Escherichia coli. Particulars: human red blood cells (RBC), read-out: TI.
A short description of data set [18]: Therapeutic index, ratio of hemolytic activity in human RBC to MIC for Staphylococcus aureus. Particulars: human red blood cells (RBC), read-out: TI.
Data set [19] can be described thus: Toxicity in human RBC assessed as hemolytic activity at 100 ug/ml after 24 hrs relative to control. The format is cell-based, Erythrocyte. Conditions: human red blood cells (RBC), read-out: Activity. The essentials: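 Human erythrocytes in saline were exposed to peptide at 100 µg/mL for 24 h at 37 °C. Result is expressed as percent hemolysis.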
The next data set concerns Enterobacter cloacae. Nature of the data set: Antimicrobial activity against Enterobacter cloacae after 24 hrs by standard microtiter dilution method. The format is functional.
A short description of data set [20]: Therapeutic index, ratio of hemolytic activity in human RBC to MIC for Klebsiella pneumoniae. Conditions: human red blood cells (RBC), read-out: TI.
Data set [21] can be described thus: Therapeutic index, ratio of hemolytic activity in human RBC to MIC for Enterococcus faecalis. Conditions: human red blood cells (RBC), read-out: TI.

On to `CC(C)C[C@@H]1NC(=O)[C@H](CCCCN)NC(=O)[C@H](C(C)C)NC(=O)[C@@H]2CCCN2C(=O)[C@@H](Cc2ccc(O)cc2)NC(=O)[C@H](CC(C)C)NC(=O)[C@H](CCCCN)NC(=O)[C@H](C(C)C)NC(=O)[C@@H]2CCCN2C(=O)[C@@H](Cc2ccc(O)cc2)NC(=O)[C@H](CCCCN)NC1=O` (cyclo(VKLK[dY]PVKL[dY]P)), for which the selectivity ratio in data set [1] was 16; in data set [2], 255; in data set [3] it was 128; in data set [4], 255.
As to `CC(C)C[C@@H]1NC(=O)[C@H](CCCCN)NC(=O)[C@H](C(C)C)NC(=O)[C@@H]2CCCN2C(=O)[C@@H](Cc2ccc(O)cc2)NC(=O)[C@H](CC(C)C)NC(=O)[C@H](CCCCN)NC(=O)[C@H](C(C)C)NC(=O)[C@H](CCCCN)NC(=O)[C@H](CC(C)C)NC(=O)[C@@H]2CCCN2C(=O)[C@@H](Cc2ccc(O)cc2)NC(=O)[C@H](C(C)C)NC(=O)[C@H](CCCCN)NC1=O` (cyclo(KLKV[dY]PLKVKL[dY]PV)), the MIC was determined as 256 µg/mL (≈ 153 µM) against Serratia marcescens; 64 µg/mL (≈ 38.3 µM) in the data set with Pseudomonas aeruginosa; 2 µg/mL (≈ 1.2 µM) against Cryptococcus neoformans; 1 µg/mL (≈ 0.599 µM) in the data set on Streptococcus pyogenes; 128 µg/mL (≈ 76.6 µM) against Klebsiella pneumoniae; 64 µg/mL (≈ 38.3 µM) in the data set with Candida albicans. Moreover, the MIC is 32 µg/mL (≈ 19.2 µM) with Staphylococcus aureus and 16 µg/mL (≈ 9.58 µM) in data set [8]. The selectivity ratio in data set [1], in data set [6] and in data set [7] was 2 each time. The Activity in [5] was 1.
In the case of `CC(C)C[C@@H]1NC(=O)[C@H](CCCCN)NC(=O)[C@H](C(C)C)NC(=O)[C@@H]2CCCN2C(=O)[C@@H](Cc2ccc(O)cc2)NC(=O)[C@H](CC(C)C)NC(=O)[C@H](CCCCN)NC(=O)[C@H](C(C)C)NC(=O)[C@@H]2CCCN2C(=O)[C@@H](Cc2ccc(O)cc2)NC1=O` (cyclo(KL[dY]PVKL[dY]PV)), the Activity in data set [5] turned out to be 1. Besides, the selectivity ratio in data set [9] was 100; in [10] it was 100; in [2], 100; in data set [12], 100; in data set [7], 1. The MIC in the data set with Streptococcus pneumoniae was found to be 1 µg/mL (≈ 0.832 µM); with Cryptococcus neoformans, 1 µg/mL (≈ 0.832 µM); against Enterococcus faecalis, 2 µg/mL (≈ 1.66 µM); against Klebsiella pneumoniae, 32 µg/mL (≈ 26.6 µM); in data set [11], 2 µg/mL (≈ 1.66 µM); against Streptococcus mitis, 1 µg/mL (≈ 0.832 µM). In data set [13], this compound gave an MIC of 16 µg/mL (≈ 13.3 µM).
In the case of `CC(C)C[C@@H]1NC(=O)[C@H](CCCN)NC(=O)[C@H](C(C)C)NC(=O)[C@@H]2CCCN2C(=O)[C@@H](Cc2ccccc2)NC(=O)[C@H](CC(C)C)NC(=O)[C@H](CCCN)NC(=O)[C@H](C(C)C)NC(=O)[C@@H]2CCCN2C(=O)[C@@H](Cc2ccccc2)NC1=O` [GRAMICIDIN S] (cyclo(L[dF]PV[Orn]L[dF]PV[Orn])), the MIC with Escherichia coli amounted to 16 µg/mL (≈ 14 µM); in the data set with Serratia marcescens, 256 µg/mL (≈ 224 µM); in the data set with Pseudomonas aeruginosa, 32 µg/mL (≈ 28 µM); against Streptococcus pneumoniae, 1 µg/mL (≈ 0.876 µM); in the data set on Cryptococcus neoformans, 1 µg/mL (≈ 0.876 µM); in the data set on Streptococcus pyogenes, 0.5 µg/mL (≈ 0.438 µM). For the same compound, the minimum inhibitory concentration (MIC) worked out at 4 µg/mL (≈ 3.5 µM) against Corynebacterium jeikeium; 2 µg/mL (≈ 1.75 µM) in the data set on Enterococcus faecalis; 16 µg/mL (≈ 14 µM) against Klebsiella pneumoniae; 2 µg/mL (≈ 1.75 µM) in data set [11]; 0.5 µg/mL (≈ 0.438 µM) against Streptococcus mitis; 8 µg/mL (≈ 7.01 µM) in the data set with Candida albicans. Also, the MIC with Staphylococcus aureus is 2 µg/mL (≈ 1.75 µM); in the data set on Enterobacter cloacae, 32 µg/mL (≈ 28 µM); in data set [8], 8 µg/mL (≈ 7.01 µM); in [13], 8 µg/mL (≈ 7.01 µM). In addition, the selectivity ratio in data set [1] is 12; in data set [6], 12; in data set [9], 25; in data set [10] it was 200; in data set [2], 100; in data set [14], 3. Also, the selectivity ratio is 50 in data set [3]; 0.3 in [15]; 200 in data set [16]; 6 in [17]; 50 in data set [18]; 12 in data set [4]. The selectivity ratio in data set [12] is 100; in data set [7], 3; in data set [20] it was 6; in data set [21], 50. Moreover, in data set [5], the Activity turned out to be 1. Moreover, the hemolysis at 24 h, 100 ug/ml in data set [19] came out at 100%.
Consider `CC(C)C[C@@H]1NC(=O)[C@H](CCCCN)NC(=O)[C@H](C(C)C)NC(=O)[C@@H]2CCCN2C(=O)[C@@H](Cc2ccc(O)cc2)NC(=O)[C@H](CC(C)C)NC(=O)[C@H](CCCCN)NC(=O)[C@H](C(C)C)NC(=O)[C@H](CCCCN)NC(=O)[C@H](CC(C)C)NC(=O)[C@@H]2CCCN2C(=O)[C@@H](Cc2ccc(O)cc2)NC(=O)[C@H](CCCCN)NC1=O` (cyclo(VKLK[dY]PLKVKL[dY]P)), for which the values for the selectivity ratio in data set [14] and in data set [15] were 4 and 2, respectively.

These data come from ChEMBL document CHEMBL1153373, “Effect of ring size on conformation and biological activity of cyclic cationic antimicrobial peptides” (J Med Chem, 2009).
